ChEMBL document CHEMBL3808338, “Combined inhibition of the EGFR/AKT pathways by a novel conjugate of quinazoline with isothiocyanate” (Eur J Med Chem, 2016)
Active and inactive are the calls of the source. The rule behind the calls is not given here.

Key:
[1] = test system: A-431; experiment: Antiproliferative activity against human A431 cells assessed as cell growth inhibition after 72 hrs by MTT assay; format: functional, cell-based; settings: A-431, 72 h
How it was run: (§1)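 A431 or HaCaT cells seeded at 1x10⁴ cells/well, incubated 24 h, then exposed to 0.03-30 µM for 72 h at 37°C, 5% CO₂. MTT (5 mg/ml in PBS) for 4 h after a PBS wash, formazan dissolved in isopropanol, read at 405 nm. Viability expressed as % of untreated cells; IC₅₀ taken from at least three independent dose-response curves.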

[2] = biological target: T1, Epidermal growth factor receptor (Homo sapiens, UniProt P00533); experiment: Inhibition of EGFR-TK in human A431 cell lysate assessed as reduction in EGF stimulated kinase activity at 20 uM after 60 mins using biotinylated peptide substrate by ELISA; format: cell-free; settings: A-431
How it was run: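 A431 cells seeded at 4x10⁶ per 100-mm dish and stimulated with EGF (100 nM) for 60 min with or without compound. Tyrosine kinase activity in lysates measured by direct colorimetric ELISA using a biotinylated peptide substrate and an anti-phosphotyrosine-HRP antibody.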

[3] = test system: HaCaT; experiment: Antiproliferative activity against human HaCaT cells assessed as cell growth inhibition after 72 hrs by MTT assay; format: functional, cell-based; how it was run: as §1
[4] = biological target: T1, Epidermal growth factor receptor; experiment: Inhibition of EGFR-TK in human A431 cell lysate assessed as reduction in EGF stimulated kinase activity after 60 mins using biotinylated peptide substrate by ELISA; format: cell-based, A-431
[5] = Antiproliferative activity against human HGF assessed as cell growth inhibition at 30 uM after 72 hrs by MTT assay; settings: HGF cells, read-out: GI
How it was run: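 Gingival fibroblasts were grown from healthy-donor biopsies of permanent molars in DMEM/F12 with 10% FCS, then seeded at 1x10⁴ cells/well. After 24 h, cells were treated for 72 h at 37°C, 5% CO₂. Read-out was MTT with isopropanol solubilization at 405 nm, expressed as % of untreated cells.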

[6] = Chemical stability of the compound in phosphate buffer assessed as degradation at 2 uM at pH 7.2 after 0.5 to 24 hrs by HPLC analysis; format: physicochemical; settings: pH 7.2, 2 µM
How it was run: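 Test solutions (2 µM) made from a 1 mg/mL DMSO stock diluted into pH 7.2 phosphate buffer and held at 37°C. Aliquots analysed by HPLC with diode-array detection on a phenyl-hexyl column at 0, 0.5, 2, 4 and 24 h.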

[7] = test system: A-431; experiment: Induction of apoptosis in human A431 cells assessed as DNA fragmentation at 2 uM after 24 hrs by ELISA analysis; format: functional
How it was run: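 A431 cells seeded at 5x10³ cells/well, then exposed to compound for 24 h at 37°C, 5% CO₂. Nucleosomal DNA fragmentation in lysate supernatants quantified by sandwich ELISA with anti-histone-biotin and anti-DNA-peroxidase antibodies and ABTS substrate (20 min), read at 405 nm. Expressed as fold increase, treated over untreated absorbance.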

[8] = biological target: T1, Epidermal growth factor receptor; settings: A-431, 2 uM
[9] = biological target: T1, Epidermal growth factor receptor; settings: A-431, 10 uM
[10] = test system: A-431; experiment: Effect on total Akt levels in human A431 cells after 2 hrs by ELISA analysis; format: cell-based; settings: a-431, 2 h

T1 sequence (P00533 whole entry): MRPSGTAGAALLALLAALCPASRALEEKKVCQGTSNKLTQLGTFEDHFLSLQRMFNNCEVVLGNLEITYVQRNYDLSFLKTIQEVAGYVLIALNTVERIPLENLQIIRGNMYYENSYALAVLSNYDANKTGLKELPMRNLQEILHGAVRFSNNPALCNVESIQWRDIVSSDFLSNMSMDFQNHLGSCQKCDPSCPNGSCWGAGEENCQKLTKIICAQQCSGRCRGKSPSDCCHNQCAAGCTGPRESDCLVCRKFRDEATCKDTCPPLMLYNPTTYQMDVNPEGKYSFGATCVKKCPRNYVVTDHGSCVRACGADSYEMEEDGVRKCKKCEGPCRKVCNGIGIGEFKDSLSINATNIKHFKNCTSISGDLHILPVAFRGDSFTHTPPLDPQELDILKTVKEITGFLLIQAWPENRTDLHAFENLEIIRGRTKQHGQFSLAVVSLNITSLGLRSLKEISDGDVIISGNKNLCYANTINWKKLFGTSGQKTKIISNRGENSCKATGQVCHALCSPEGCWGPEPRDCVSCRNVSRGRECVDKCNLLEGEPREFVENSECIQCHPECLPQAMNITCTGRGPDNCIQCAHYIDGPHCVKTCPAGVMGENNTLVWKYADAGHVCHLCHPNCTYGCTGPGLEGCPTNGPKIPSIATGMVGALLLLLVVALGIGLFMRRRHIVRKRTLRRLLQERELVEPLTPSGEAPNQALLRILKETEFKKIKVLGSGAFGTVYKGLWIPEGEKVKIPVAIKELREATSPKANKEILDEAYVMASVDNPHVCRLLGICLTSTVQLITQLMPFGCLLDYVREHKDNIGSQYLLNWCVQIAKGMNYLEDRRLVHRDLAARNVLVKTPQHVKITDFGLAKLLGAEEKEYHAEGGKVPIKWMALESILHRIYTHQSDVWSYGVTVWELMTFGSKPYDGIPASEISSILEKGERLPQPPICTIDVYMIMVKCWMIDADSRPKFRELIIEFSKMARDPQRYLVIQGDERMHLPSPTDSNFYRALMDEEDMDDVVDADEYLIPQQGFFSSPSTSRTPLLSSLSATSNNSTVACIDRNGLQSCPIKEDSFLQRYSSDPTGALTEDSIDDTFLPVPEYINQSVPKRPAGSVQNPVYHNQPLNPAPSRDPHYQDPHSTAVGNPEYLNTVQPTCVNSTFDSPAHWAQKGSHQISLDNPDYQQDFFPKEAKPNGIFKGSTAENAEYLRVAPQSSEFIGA

| Compound | IC50 [1] | inhibition [2] | IC50 [3] | inhibition at 72 h, 30 µM [5] | Activity [7] | further results |
| --- | --- | --- | --- | --- | --- | --- |
| C[S+]([O-])CCCCN=C=S (centres undefined) [SULFORAPHANE] | 15.8 µM |  |  |  |  | IC50 [4]: 9 µM |
| O=C(CCCCCN=C=S)Nc1ccc2ncnc(Nc3cccc(Br)c3)c2c1 | 14.4 µM | < 50% | 16.5 µM | < 50% |  | Stability [6]: Stable |
| C=CC(=O)Nc1ccc2ncnc(Nc3cccc(Br)c3)c2c1 |  |  |  |  | 48% |  |
| Nc1ccc2ncnc(Nc3cccc(Br)c3)c2c1 | 11.1 µM |  | 14.3 µM | < 50% |  |  |
| CC[C@@]1(O)C(=O)OCc2c1cc1n(c2=O)Cc2cc3ccccc3nc2-1 [CAMPTOTHECIN] |  |  |  |  | 65% |  |

The next lines start with results.

| IC50 [1] | inhibition [2] | Compound | IC50 [3] | inhibition at 72 h, 30 µM [5] | Activity [7] | further results |
| --- | --- | --- | --- | --- | --- | --- |
| 16.1 µM | < 50% | O=C(CCCCCCN=C=S)Nc1ccc2ncnc(Nc3cccc(Br)c3)c2c1 | 17.3 µM |  |  |  |
| 17.1 µM | < 50% | O=C(CCCN=C=S)Nc1ccc2ncnc(Nc3cccc(Br)c3)c2c1 | 16.3 µM | < 50% |  |  |
| 17.1 µM | < 50% | O=C(CCN=C=S)Nc1ccc2ncnc(Nc3cccc(Br)c3)c2c1 | 18.9 µM |  |  |  |
| 16.3 µM | < 50% | O=C(CCCCN=C=S)Nc1ccc2ncnc(Nc3cccc(Br)c3)c2c1 | 18.2 µM |  |  |  |
| 2.04 µM |  | S=C=Nc1ccc2ncnc(Nc3cccc(Br)c3)c2c1 | 2.62 µM | < 50% | 40% | inhibition [8]: Active; inhibition [9]: 89%; IC50 [4]: 0.88 µM; Stability [6]: Stable; Activity [10]: Non-toxic |
